As usually defined, the IC50 is the concentration at which inhibition is half-maximal.

Series [1] deals with Mus musculus. Put plainly: Toxicity in NOD-SCID mouse xenografted with FLT3-ITD-positive human MV4-11 cells assessed as body weight loss at 1 to 10 mg/kg/day, po administered 18 days measured every 3 days for 18 days. The format is organism-based. Also on record: route oral. As to conditions: in vivo, 432 h. The gist of the method:
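NOD-SCID mice, 5–6 weeks old, received 100 μL of MV4-11 cells sc (1 × 10⁸/mL in serum-free medium). At 300–500 mm³ tumors, mice were grouped (six per group) and gavaged once daily for 18 days at 1, 3 or 10 mg/kg/d. Vehicle was 12.5% castor oil, 12.5% ethanol and 75% water. Body weights were tracked; tumors were measured every 3 d.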
For orientation: In xenograft studies the graft and the host belong to different species.

For series [2], the target named is T1, Receptor-type tyrosine-protein kinase FLT3 (Homo sapiens, UniProt P36888).
T1 sequence (P36888 whole entry): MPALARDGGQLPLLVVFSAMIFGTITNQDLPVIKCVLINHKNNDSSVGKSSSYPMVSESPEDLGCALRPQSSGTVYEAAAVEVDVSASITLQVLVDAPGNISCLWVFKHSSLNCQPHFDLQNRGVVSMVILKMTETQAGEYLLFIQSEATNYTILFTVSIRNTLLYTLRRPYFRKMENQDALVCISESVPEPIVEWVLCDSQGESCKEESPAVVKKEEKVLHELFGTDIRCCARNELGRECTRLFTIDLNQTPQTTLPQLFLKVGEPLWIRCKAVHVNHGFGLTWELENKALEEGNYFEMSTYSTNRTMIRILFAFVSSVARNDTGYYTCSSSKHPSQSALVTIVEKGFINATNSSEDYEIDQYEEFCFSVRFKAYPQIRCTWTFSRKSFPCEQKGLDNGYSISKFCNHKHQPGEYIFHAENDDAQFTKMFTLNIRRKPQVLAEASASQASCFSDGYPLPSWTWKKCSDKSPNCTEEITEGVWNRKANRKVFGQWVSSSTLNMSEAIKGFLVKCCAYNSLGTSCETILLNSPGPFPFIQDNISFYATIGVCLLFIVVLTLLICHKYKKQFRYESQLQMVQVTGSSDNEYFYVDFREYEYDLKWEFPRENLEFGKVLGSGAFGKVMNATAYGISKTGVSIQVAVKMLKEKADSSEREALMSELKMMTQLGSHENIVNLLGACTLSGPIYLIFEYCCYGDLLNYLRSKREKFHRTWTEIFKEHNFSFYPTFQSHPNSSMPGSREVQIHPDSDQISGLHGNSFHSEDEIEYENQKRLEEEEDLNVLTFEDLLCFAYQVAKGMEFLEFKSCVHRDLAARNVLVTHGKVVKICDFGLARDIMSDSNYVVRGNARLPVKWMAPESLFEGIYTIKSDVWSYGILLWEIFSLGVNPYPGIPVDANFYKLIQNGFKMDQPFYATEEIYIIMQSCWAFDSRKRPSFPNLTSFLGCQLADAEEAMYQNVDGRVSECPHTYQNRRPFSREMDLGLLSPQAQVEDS
Put plainly: Inhibition of FLT3 in human MV4-11 cells assessed as inhibition of STAT5 phosphorylation after 20 hrs by Western blotting analysis. The format is cell-based.

Series [3] relates to MV4-11. Put plainly: Induction of apoptosis in human MV4-11 cells after 24 hrs by annexin V-FITC/propidium iodide staining-based FACS flow cytometric analysis. It is filed as functional, cell-based. (In general: Flow cytometry measures light scatter and fluorescence of single cells or particles in a stream.)
For series [4], the system named is MV4-11. Description: Induction of apoptosis in human MV4-11 cells assessed as early apoptotic cells at 0.03 uM after 24 hrs by annexin V-FITC/propidium iodide staining-based FACS flow cytometric analysis (reference value: 1.61%). The format is functional.
Series [5] concerns MV4-11. Description: Induction of apoptosis in human MV4-11 cells assessed as early apoptotic cells at 0.01 uM after 24 hrs by annexin V-FITC/propidium iodide staining-based FACS flow cytometric analysis (reference value: 1.61%). It is filed as functional.
Series [6] has as its system MV4-11. Description: Induction of apoptosis in human MV4-11 cells assessed as late apoptotic cells at 0.003 uM after 24 hrs by annexin V-FITC/propidium iodide staining-based FACS flow cytometric analysis (reference value: 4.28%). The format is functional.
The test system of series [7] is MV4-11. Description: Induction of apoptosis in human MV4-11 cells assessed as late apoptotic cells at 0.001 uM after 24 hrs by annexin V-FITC/propidium iodide staining-based FACS flow cytometric analysis (reference value: 4.28%). The format is functional.
Series [8] has as its system A549. Put plainly: Cytotoxicity against human A549 cells assessed as growth inhibition after 72 hrs by MTT assay. As to conditions: A549, 72 h. For orientation: Formazan colour is commonly taken as a measure of viable cells.
Series [9] relates to HCT-116. Put plainly: Cytotoxicity against human HCT116 cells assessed as growth inhibition after 72 hrs by MTT assay. The conditions noted are these: HCT-116, 72 h.
The subject of series [10] is HL-60. Put plainly: Cytotoxicity against human HL60 cells assessed as growth inhibition after 72 hrs by MTT assay. The conditions noted are these: HL-60, 72 h.
For series [11], the target named is Serine/threonine-protein kinase pim-1 (Homo sapiens, UniProt P11309). Description: Inhibition of Pim-1 (unknown origin).
Sequence of Serine/threonine-protein kinase pim-1 (P11309 whole entry): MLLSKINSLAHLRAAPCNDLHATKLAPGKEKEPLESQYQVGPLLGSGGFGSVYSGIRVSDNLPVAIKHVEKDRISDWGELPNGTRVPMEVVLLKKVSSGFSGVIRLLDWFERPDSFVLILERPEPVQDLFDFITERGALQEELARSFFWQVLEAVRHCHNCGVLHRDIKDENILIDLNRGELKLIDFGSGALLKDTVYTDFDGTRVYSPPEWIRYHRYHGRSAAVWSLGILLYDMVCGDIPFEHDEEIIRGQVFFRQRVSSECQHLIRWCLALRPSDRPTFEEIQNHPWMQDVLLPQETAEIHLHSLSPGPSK
In series [12] the target is Mast/stem cell growth factor receptor Kit (Homo sapiens, UniProt P10721). Description: Inhibition of c-Kit (unknown origin).
Sequence of Mast/stem cell growth factor receptor Kit (P10721 whole entry): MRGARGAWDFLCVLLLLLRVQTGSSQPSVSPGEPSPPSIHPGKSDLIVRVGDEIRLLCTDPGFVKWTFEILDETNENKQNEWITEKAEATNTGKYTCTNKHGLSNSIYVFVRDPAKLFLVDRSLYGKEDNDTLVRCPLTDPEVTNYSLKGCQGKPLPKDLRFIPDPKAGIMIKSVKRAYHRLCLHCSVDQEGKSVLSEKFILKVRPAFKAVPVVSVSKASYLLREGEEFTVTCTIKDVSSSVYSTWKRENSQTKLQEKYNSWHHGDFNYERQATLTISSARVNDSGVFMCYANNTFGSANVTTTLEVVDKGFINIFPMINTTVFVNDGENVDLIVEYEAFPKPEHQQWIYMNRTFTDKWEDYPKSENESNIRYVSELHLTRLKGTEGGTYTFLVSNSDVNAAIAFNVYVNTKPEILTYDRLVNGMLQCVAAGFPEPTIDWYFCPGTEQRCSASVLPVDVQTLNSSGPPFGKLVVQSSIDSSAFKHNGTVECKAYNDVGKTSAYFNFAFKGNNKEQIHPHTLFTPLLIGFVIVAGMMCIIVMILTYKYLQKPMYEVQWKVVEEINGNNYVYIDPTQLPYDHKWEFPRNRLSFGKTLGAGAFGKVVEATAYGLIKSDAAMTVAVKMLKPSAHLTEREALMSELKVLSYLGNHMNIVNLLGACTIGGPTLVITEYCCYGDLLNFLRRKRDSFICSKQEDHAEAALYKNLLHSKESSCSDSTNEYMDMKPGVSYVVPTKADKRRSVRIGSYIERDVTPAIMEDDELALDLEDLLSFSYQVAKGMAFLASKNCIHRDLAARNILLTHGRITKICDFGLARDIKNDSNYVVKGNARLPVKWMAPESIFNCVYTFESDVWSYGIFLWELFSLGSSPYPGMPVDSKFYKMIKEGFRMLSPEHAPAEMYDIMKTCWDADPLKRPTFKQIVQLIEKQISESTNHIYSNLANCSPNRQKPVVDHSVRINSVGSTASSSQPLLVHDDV
In series [13] the target is T1, Receptor-type tyrosine-protein kinase FLT3. Put plainly: Inhibition of FLT3 (unknown origin).
For series [14], the system named is HeLa. Description: Cytotoxicity against human HeLa cells assessed as growth inhibition after 72 hrs by MTT assay. The format is functional, cell-based. The gist of the method:
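MTT viability assay with serial inhibitor dilutions for 72 h at 37 °C, then MTT for 2–4 h and OD read at 570 nm. Leukemia lines were seeded at (1–4) × 10⁴ cells/well and lysed with 20% acidified SDS. Adherent lines were seeded at (2–5) × 10³ cells/well, dosed after 24 h and dissolved in DMSO. Triplicate; mean ± SD.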

The structures appear in SMILES notation. Bounds are passed on as bounds.

`O=C(Nc1ccc(Oc2ncnc3[nH]ncc23)cc1)Nc1ccc(Cl)c(C(F)(F)F)c1`: the Activity result in series [1] is “Non-toxic”; in series [3] it was “Dose-dependent effect”; in series [4] it was 8.93%; in [5], 5.88%; in series [6], 7.11%; in series [7], 5.5%. Besides, the half-maximal inhibitory concentration (IC50) in [2] was 3 nM; in series [8], greater than 10000 nM; in series [9], greater than 10000 nM; in series [10] it was greater than 10000 nM; in [11] it was greater than 10000 nM; in [12], 507 nM. In addition, the IC50 in series [13] was 39 nM; in [14], greater than 10000 nM.

For the origin of these results see ChEMBL document CHEMBL2331331 (J Med Chem, 2013).
